# Measured values pooled from the literature.
# Each line is one published result; the experiments were not run side by side.
# PIK3CA E545A: Phosphatidylinositol 4,5-bisphosphate 3-kinase catalytic subunit alpha isoform (PIK3CA, Homo sapiens, UniProt P42336, E545A)
# PIK3CA H1047L: Phosphatidylinositol 4,5-bisphosphate 3-kinase catalytic subunit alpha isoform (PIK3CA, Homo sapiens, UniProt P42336, H1047L)
# PIK3CA E542K: Phosphatidylinositol 4,5-bisphosphate 3-kinase catalytic subunit alpha isoform (PIK3CA, Homo sapiens, UniProt P42336, E542K)
# PIK3CA M1043I: Phosphatidylinositol 4,5-bisphosphate 3-kinase catalytic subunit alpha isoform (PIK3CA, Homo sapiens, UniProt P42336, M1043I)
# PIK3CA H1047Y: Phosphatidylinositol 4,5-bisphosphate 3-kinase catalytic subunit alpha isoform (PIK3CA, Homo sapiens, UniProt P42336, H1047Y)
# PIK3CA C420R: Phosphatidylinositol 4,5-bisphosphate 3-kinase catalytic subunit alpha isoform (PIK3CA, Homo sapiens, UniProt P42336, C420R)
# PIK3CA Q546K: Phosphatidylinositol 4,5-bisphosphate 3-kinase catalytic subunit alpha isoform (PIK3CA, Homo sapiens, UniProt P42336, Q546K)
# PIK3CA E545K: Phosphatidylinositol 4,5-bisphosphate 3-kinase catalytic subunit alpha isoform (PIK3CA, Homo sapiens, UniProt P42336, E545K)
SMILES,target,observed,method,concentration,remaining binding [%]
CN(C)c1ncc(F)c(-c2cnn3ncccc23)n1,PIK3CA E545A,binding,,1 µM,59
COc1cnc(Nc2cccc(S(N)(=O)=O)c2)nc1N1CCN(c2ccccc2)CC1,PIK3CA H1047L,binding,competition with immobilised ligand,1 µM,81
Cc1c(C(=O)O)cc(-c2ccc(C3CCNCC3)cc2)c2ccc(-c3ccc(C(F)(F)F)cc3)cc12,"Phosphatidylinositol 4,5-bisphosphate 3-kinase catalytic subunit alpha isoform (PIK3CA, Homo sapiens, UniProt P42336, I800L)",cell-free assay,competition with immobilised ligand,1 µM,100
N[C@H]1CCN(c2nccc(-c3cnn4ncccc34)n2)C1,PIK3CA E542K,binding,,1 µM,83
O=C(O)c1cc(-c2ccc(C3CCNCC3)cc2)c2ccc(-c3ccc(C(F)(F)F)cc3)cc2c1,PIK3CA M1043I,cell-free assay,competition with immobilised ligand,1 µM,100
C=CC(=O)N1CCC(C(=O)NCC(=O)N2CCN(c3nc(-c4cnc(N)nc4C(F)F)nc(N4CCOCC4)n3)CC2)CC1,PIK3CA H1047L,binding,competition with immobilised ligand,1 µM,0.45
O=C(c1ccc(Nc2nccc(-c3cc4ccccc4s3)n2)cc1)N1CCC(N2CCCC2)CC1,PIK3CA M1043I,binding,competition with immobilised ligand,1 µM,81
c1cncc(-c2cccc(Nc3nccc(NC4CCCCC4)n3)c2)c1,PIK3CA M1043I,binding,competition with immobilised ligand,10 µM,84
O=C(NCCCN1CCOCC1)c1ccc(Nc2nccc(-c3cc4ccccc4s3)n2)cc1,PIK3CA H1047Y,binding,competition with immobilised ligand,1 µM,73
F[C@@H]1CCN(c2nccc(-c3cnn4ncccc34)n2)C1,PIK3CA C420R,binding,,1 µM,90
CN1CCN(c2ccc(Nc3nccc(-c4ccccc4)n3)cc2C(F)(F)F)CC1,PIK3CA E545A,binding,,10 µM,100
O=C(NCCCN1CCOCC1)c1ccc(Nc2ncc(Cl)c(-c3ccc(Cl)s3)n2)cc1,PIK3CA Q546K,binding,competition with immobilised ligand,1 µM,100
CN(CCCC(F)(F)F)c1nccc(-c2cnn3ncccc23)n1,PIK3CA Q546K,binding,,1 µM,69
CCN1CCN(Cc2ccc(C(=O)Nc3ccc(C)c(Oc4ccc5c(c4)CC(=O)N5)c3)cc2C(F)(F)F)CC1,PIK3CA E545K,binding,competition with immobilised ligand,1 µM,93
CC1CCCN1c1nccc(-c2cnn3ncccc23)n1 (stereo not shown),PIK3CA Q546K,binding,,1 µM,42
O=C(c1ccc(Nc2ncc(Cl)c(-c3cc4ccccc4s3)n2)cc1)N1CCC(N2CCCC2)CC1,PIK3CA E545A,binding,competition with immobilised ligand,1 µM,99
CN1CCN(c2ccc(Nc3nccc(-c4cccc([N+](=O)[O-])c4)n3)cc2C(F)(F)F)CC1,PIK3CA C420R,binding,,10 µM,53
c1cnn2ncc(-c3ccnc(N4CCC45COC5)n3)c2c1,PIK3CA H1047L,binding,,1 µM,62
O=C(NCC1CCOCC1)c1n[nH]cc1NC(=O)c1c(F)cccc1F,PIK3CA H1047L,binding,competition with immobilised ligand,1 µM,74
Nc1ncc2c(n1)-c1c([nH]c3ccc(C#CC4CC4)cc13)CCCC2,PIK3CA E545K,binding,competition with immobilised ligand,1 µM,100
Cc1cnn2ncc(-c3ccnc(N(C)C)n3)c2c1,PIK3CA C420R,binding,,1 µM,100
CNC(=O)[C@@H]1CC[C@@H](n2c(-c3ccc4cnccc4c3)nc3ccc(C(=O)NCc4cccc(C(N)=O)c4)cc32)C1,PIK3CA M1043I,binding,competition with immobilised ligand,1 µM,79
CNCc1ccccc1-c1csc([C@H](C)Nc2nc(C)nc3cc(OC)c(OC)cc23)c1,PIK3CA M1043I,cell-free assay,competition with immobilised ligand,1 µM,100
O=C(c1ccc(Nc2ncc(Cl)c(-c3ccc(Cl)s3)n2)cc1)N1CCC(N2CCCC2)CC1,PIK3CA M1043I,binding,competition with immobilised ligand,1 µM,100
FC(F)(F)c1ccc2c(c1)nc(-c1cccnc1)n2C1CC1,PIK3CA C420R,cell-free assay,competition with immobilised ligand,1 µM,92
COc1cnc(Nc2cccc(S(N)(=O)=O)c2)nc1N1CCN(c2ccccc2)C(=O)C1,PIK3CA H1047Y,binding,competition with immobilised ligand,1 µM,81
CS(=O)(=O)N1CCCC(NC(=O)[C@H](CCC2CCCCC2)NC(=O)c2ccc(CNc3ncnc4c3nnn4-c3ccccc3)cc2)C1 (stereo partly shown),PIK3CA E545K,cell-free assay,competition with immobilised ligand,0.1 µM,53
Cc1cnc(Nc2ccc(C(=O)N3CCC(N4CCCC4)CC3)cc2)nc1-c1cc2ccccc2s1,PIK3CA M1043I,binding,competition with immobilised ligand,1 µM,74
Cc1cc(C)c(-n2ccn3nc(-c4cccnc4)cc23)cc1NC(=O)c1cc(C#N)cc(S(F)(F)(F)(F)F)c1,PIK3CA H1047Y,cell-free assay,competition with immobilised ligand,0.1 µM,76.2
COc1ncc2cc3ccccc3nc2c1C#N,PIK3CA M1043I,cell-free assay,competition with immobilised ligand,5 µM,100
COCCOc1nc(-c2ccc(Cl)nc2)nc2c1CN(C(=O)c1ncn3ccccc13)CC2,PIK3CA M1043I,cell-free assay,competition with immobilised ligand,0.1 µM,88
O=C(Nc1c[nH]nc1C(=O)NC1CCNCC1)c1cc(F)cc(F)c1,PIK3CA E542K,binding,competition with immobilised ligand,1 µM,88
C[C@@H](c1ccc(-n2cnc3c(N)ncnc32)cc1)N1CCc2nn(C)c(Cc3ccccc3)c2C1=O,PIK3CA M1043I,binding,competition with immobilised ligand,0.1 µM,89
C[C@H](NC(=O)c1cnc2n1[C@](C)(Cc1ccc(C#N)cc1)C(=O)N2c1cc(Cl)c(F)c(Cl)c1)C(=O)NC1(c2ccccn2)CC1,PIK3CA H1047L,cell-free assay,competition with immobilised ligand,1 µM,81
